The species entered for data set [1] is Homo sapiens. Nature of the data set: Selectivity ratio of IC50 for inhibition of human 15-LOX-1 to IC50 for inhibition of human 15-LOX-2. The method in brief: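 h15-LOX-1 (~60 nM total protein) was run at 23 °C, stirred, in 25 mM HEPES pH 7.5, 0.01% Triton X-100 and 10 μM AA. Diene product was read at 234 nm. Inhibition at 25 μM inhibitor was taken against the DMSO rate, in duplicate.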

The species named for data set [2] is Homo sapiens. The data set is described as follows: Selectivity ratio of IC50 for inhibition of human 5-LOX to IC50 for inhibition of human 15-LOX-2.
The species entered for data set [3] is Homo sapiens. The data set is described as follows: Selectivity ratio of IC50 for inhibition of human COX2 to IC50 for inhibition of human 15-LOX-2. In outline:
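Ovine COX-1 or human recombinant COX-2 (~3 μg) was used in 0.1 M Tris-HCl pH 8.0 with 5 mM EDTA, 2 mM phenol and 1 μM hemin at 37 °C. Inhibitor was preincubated with enzyme for 5 min, then ~100 μM AA was added. O2 consumption was recorded with an oxygen electrode, and rates were compared to the DMSO control, in duplicate.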

The subject of a further data set is HEK-293T. Nature of the data set: Cytotoxicity against human HEK293T cells expressing human 15-LOX-2 at 10 uM measured after 1 hr by cell survival assay. In kind it is cell-based. The method in brief: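 HEK293T cells stably overexpressing h15-LOX-2 were kept in MEM with 10% FBS, 2 mM glutamine, penicillin/streptomycin and 640 ug/ml G418. Cells were exposed to 0.2% DMSO, 10 μM or 20 μM inhibitor for 1 h. Medium was then replaced and cells were checked daily for death.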

Data set [4] is filed under the species Homo sapiens. Nature of the data set: Selectivity ratio of IC50 for inhibition of ovine COX1 to IC50 for inhibition of human 15-LOX-2.
Data set [5] has as its target T1, Polyunsaturated fatty acid lipoxygenase ALOX8 (Mus musculus, UniProt O35936).
T1 sequence (O35936 whole entry): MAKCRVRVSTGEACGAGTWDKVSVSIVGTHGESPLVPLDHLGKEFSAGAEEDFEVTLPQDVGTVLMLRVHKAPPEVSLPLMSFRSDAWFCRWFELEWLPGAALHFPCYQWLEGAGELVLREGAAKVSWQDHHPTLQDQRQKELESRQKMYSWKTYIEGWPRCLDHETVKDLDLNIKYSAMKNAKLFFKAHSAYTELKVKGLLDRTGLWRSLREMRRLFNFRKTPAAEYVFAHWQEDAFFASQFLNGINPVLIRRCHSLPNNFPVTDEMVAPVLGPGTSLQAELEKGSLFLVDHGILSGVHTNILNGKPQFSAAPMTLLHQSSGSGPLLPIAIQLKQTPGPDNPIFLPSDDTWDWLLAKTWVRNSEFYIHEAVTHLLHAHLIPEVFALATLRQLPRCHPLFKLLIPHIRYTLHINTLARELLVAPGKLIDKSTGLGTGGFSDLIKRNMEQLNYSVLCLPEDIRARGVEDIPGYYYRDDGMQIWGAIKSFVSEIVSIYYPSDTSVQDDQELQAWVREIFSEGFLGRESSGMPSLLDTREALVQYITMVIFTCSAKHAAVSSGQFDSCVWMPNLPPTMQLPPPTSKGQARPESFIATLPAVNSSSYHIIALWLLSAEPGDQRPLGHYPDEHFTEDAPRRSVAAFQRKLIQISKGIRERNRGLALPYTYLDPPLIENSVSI
Nature of the data set: Inhibition of mouse 15-LOX2 assessed as enzymatic rate using arachidonic acid as substrate by UV/Vis spectrophotometric analysis.

The target in data set [6] is Prostaglandin G/H synthase 1 (Ovis aries) (UniProt P05979). The data set is described as follows: Inhibition of ovine COX-1 assessed as enzymatic rate using arachidonic acid as substrate by oxygen electrode measurement of oxygen consumption.
Data set [7] addresses T2, Polyunsaturated fatty acid lipoxygenase ALOX15B (Homo sapiens) (UniProt O15296).
T2 sequence (whole entry): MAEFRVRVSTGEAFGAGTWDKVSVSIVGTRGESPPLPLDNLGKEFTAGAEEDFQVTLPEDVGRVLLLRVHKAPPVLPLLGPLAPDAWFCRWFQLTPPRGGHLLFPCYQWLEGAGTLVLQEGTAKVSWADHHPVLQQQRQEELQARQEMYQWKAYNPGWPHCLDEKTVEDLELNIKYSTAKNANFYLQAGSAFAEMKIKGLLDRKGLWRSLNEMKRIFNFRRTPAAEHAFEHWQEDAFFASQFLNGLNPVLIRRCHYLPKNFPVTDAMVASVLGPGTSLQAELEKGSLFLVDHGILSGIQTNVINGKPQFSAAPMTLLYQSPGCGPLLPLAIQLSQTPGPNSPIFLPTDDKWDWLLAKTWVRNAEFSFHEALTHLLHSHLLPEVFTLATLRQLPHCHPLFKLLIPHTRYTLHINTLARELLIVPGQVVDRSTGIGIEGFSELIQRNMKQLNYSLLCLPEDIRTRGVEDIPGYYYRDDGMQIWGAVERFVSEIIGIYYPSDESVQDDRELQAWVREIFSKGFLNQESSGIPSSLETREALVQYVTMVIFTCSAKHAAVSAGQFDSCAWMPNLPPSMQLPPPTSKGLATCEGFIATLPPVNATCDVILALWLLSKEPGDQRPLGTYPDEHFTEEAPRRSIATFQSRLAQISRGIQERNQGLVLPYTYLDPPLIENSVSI
The data set is described as follows: Competitive inhibition of human 15-LOX-2 assessed as equilibrium dissociation constant from catalytic site by measuring 15-HpETE by Dixon plots and Dixon replots analysis. In outline:
(§1)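 Steady-state kinetics with h15-LOX-2 at 23 °C in stirred 25 mM HEPES pH 7.5, 0.01% Triton X-100, with 0.7–20 μM AA, reaction started by adding enzyme. Initial rates at varied inhibitor levels were fit to Henri-Michaelis-Menten for Vmax and Km. Slopes from Dixon plots (1/v vs [I]) were replotted against 1/[S]. Kic = (Km/Vmax)/replot slope; Kiu = (1/Vmax)/replot y-intercept.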

The target of data set [8] is T2, Polyunsaturated fatty acid lipoxygenase ALOX15B (Homo sapiens). The data set is described as follows: Uncompetitive inhibition of human 15-LOX-2 assessed as equilibrium dissociation constant from secondary site by measuring 15-HpETE by Dixon plots and Dixon replots analysis. The method in brief: as §1
The species named for data set [9] is Homo sapiens. Nature of the data set: Selectivity ratio of IC50 for inhibition of human 12-LOX to IC50 for inhibition of human 15-LOX-2. The method in brief: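 Conjugated diene formation was followed at 234 nm. Rates were compared with the DMSO control at a single 25 μM inhibitor concentration, in duplicate.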

As a reminder, the IC50 is the concentration needed to halve the response being measured.

For `CCc1ccc(CSc2nccn2-c2ccccc2)cc1`, the Ratio IC50 in the data set filed under Homo sapiens [1], in the data set listed under Homo sapiens [2], in the data set listed under Homo sapiens [3], in the data set listed under Homo sapiens [4] and in the data set filed under Homo sapiens [9] was > 50 throughout. The Activity result with HEK-293T was “Non-Toxic”. The figures for the IC50 in data set [5] and in [6] were > 50 µM and > 100 µM, respectively. The Kic in [7] came to 0.9 µM. Moreover, in data set [8], the Kiuc came to 3.4 µM.
On to `Brc1ccc(CSc2nccn2-c2ccccc2)cc1`, for which, in the data set with HEK-293T, the Activity result is on record as “Non-Toxic”. The values for the IC50 in data set [5] and in data set [6] were > 50 µM and > 100 µM, respectively.
As for `FC(F)(F)c1ccc(CSc2nccn2-c2ccccc2)cc1`, the Ratio IC50 in the data set listed under Homo sapiens [1], in the data set filed under Homo sapiens [2], in the data set filed under Homo sapiens [3], in the data set filed under Homo sapiens [4] and in the data set filed under Homo sapiens [9] was > 50 in each case. Also, in the data set on HEK-293T, the Activity entry is “Non-Toxic”. The IC50 in [5] was > 50 µM; in data set [6], > 100 µM. The Kic in data set [7] stood at 0.7 µM.
As to `Cc1ccc(CSc2ncn(-c3ccccc3)n2)cc1`, the Activity entry with HEK-293T was “Non-Toxic”.

For the origin of these results see ChEMBL document CHEMBL4823318, “Kinetic and structural investigations of novel inhibitors of human epithelial 15-lipoxygenase-2” (Bioorg Med Chem, 2021).
